The source of these data is ChEMBL document CHEMBL3797094, “Turmeric Sesquiterpenoids: Expeditious Resolution, Comparative Bioactivity, and a New Bicyclic Turmeronoid” (J Nat Prod, 2016).

Active and inactive are the calls of the source. No cut-off for these calls is given here.

Series [1] can be described thus: Inhibition of TNF alpha-induced NF-kappaB (unknown origin) activation in NIH/3T3-KBF-Luc cells after 6 hrs by luciferase reporter gene assay. As to conditions: Homo sapiens. Type of series: cell-based. The method in brief: (§1)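 NIH-3T3-KBF-Luc fibroblasts (15 × 10⁴ cells/mL) were kept at 37 °C and 5% CO2 in DMEM with 10% heat-inactivated FBS. Cells were preincubated with the compounds at rising concentrations, then stimulated with TNFα for 6 h. They were PBS-washed and lysed for 15 min at rt in Tris-phosphate pH 7.8 with 1% Triton X-100. Luciferase was read in the supernatant, with TNFα alone set as 100%.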
On the technique in general: Reporter assays use an easily measured gene product as a stand-in for the process of interest.

The species entered for series [2] is Homo sapiens. The series can be described thus: Inhibition of TNF alpha-induced NF-kappaB (unknown origin) activation in NIH/3T3-KBF-Luc cells assessed as suppression of IKappaB alpha phosphorylation at 1 to 50 uM preincubated for 15 mins followed by TNF alpha stimulation for 30 mins by western blot analysis. Format: cell-based. A digest of the protocol: (§2)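 NIH-3T3-KBF-Luc cells were treated with the compounds for 15 min, then stimulated with TNFα (30 ng/mL) for 30 min. Lysis used Hepes pH 8.0 buffer with 0.5% NP-40 and protease/phosphatase inhibitors (15 min, 4 °C), then 10000g for 10 min. After Bradford assay, 20 μg protein was run on 10% SDS-PAGE and blotted to nitrocellulose. Blocking was 5% milk overnight; phospho-protein detection was by ECL.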
(In western blotting, separated proteins are transferred to a membrane and probed.)

For series [3], the species on record is Homo sapiens. In words: Inhibition of TNF alpha-induced NF-kappaB (unknown origin) activation in NIH/3T3-KBF-Luc cells assessed as suppression of p65 phosphorylation at 1 to 50 uM preincubated for 15 mins followed by TNF alpha stimulation for 30 mins by western blot analysis. Format: cell-based. A digest of the protocol: as §2
Series [4] can be described thus: Cytotoxicity against mouse NIH/3T3-KBF-Luc cells assessed as cell viability at 1 to 50 uM after 12 hrs by YOYO-1 staining based fluorescence assay. As to conditions: nih3t3, 12 h.
The nature of series [5]: Cytotoxicity against mouse NIH/3T3-EPO-Luc cells assessed as cell viability at 1 to 50 uM after 12 hrs by YOYO-1 staining based fluorescence assay. As to conditions: nih3t3, 12 h.
In a further series the test system is HeLa. The series can be described thus: Cytotoxicity against human HeLa-STAT3-Luc cells assessed as cell viability at 1 to 50 uM after 12 hrs by YOYO-1 staining based fluorescence assay.
For another series, the system named is HaCaT. The series can be described thus: Cytotoxicity against human HaCaT-ARE-Luc cells assessed as cell viability at 1 to 50 uM after 12 hrs by YOYO-1 staining based fluorescence assay.
In series [6] the target is T1, Nuclear factor erythroid 2-related factor 2 (Homo sapiens) (UniProt Q16236).
T1 sequence (whole entry): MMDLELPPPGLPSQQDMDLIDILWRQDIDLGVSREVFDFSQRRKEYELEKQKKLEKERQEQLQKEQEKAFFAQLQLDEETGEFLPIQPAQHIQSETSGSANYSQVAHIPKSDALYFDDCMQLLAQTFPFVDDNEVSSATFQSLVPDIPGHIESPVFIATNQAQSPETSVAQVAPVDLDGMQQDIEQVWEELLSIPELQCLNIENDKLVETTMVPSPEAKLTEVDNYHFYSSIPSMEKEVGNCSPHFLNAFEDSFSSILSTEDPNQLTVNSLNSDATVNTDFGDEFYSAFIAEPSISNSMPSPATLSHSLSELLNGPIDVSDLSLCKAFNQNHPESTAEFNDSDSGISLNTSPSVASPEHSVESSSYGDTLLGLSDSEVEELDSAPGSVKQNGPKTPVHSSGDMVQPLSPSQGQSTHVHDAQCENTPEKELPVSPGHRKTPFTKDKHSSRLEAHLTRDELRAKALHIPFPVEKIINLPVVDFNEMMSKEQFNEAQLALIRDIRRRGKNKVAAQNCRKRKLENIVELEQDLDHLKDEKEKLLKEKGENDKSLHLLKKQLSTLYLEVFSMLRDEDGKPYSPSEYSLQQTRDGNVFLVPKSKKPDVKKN
The series can be described thus: Activation of Nrf2 (unknown origin) in HaCaT-ARE-Luc cells at 1 to 50 uM after 6 hrs by luciferase reporter gene assay. Format: cell-based. The method in brief:
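HaCaT-ARE-Luc cells (15 × 10⁴ cells/mL, DMEM with 10% FBS, 37 °C, 5% CO2) were exposed to the compounds alone at rising concentrations for 6 h. Cells were PBS-washed and lysed in Tris-phosphate pH 7.8 with Triton X-100. Luciferase activity in the cleared lysate is given as fold induction over basal.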

Series [7] concerns the target Hypoxia-inducible factor 1-alpha (Homo sapiens) (UniProt Q16665). In words: Inhibition of DFX induced HIF-1 alpha (unknown origin) activation in NIH/3T3-EPO-Luc cells at 1 to 50 uM after 6 hrs by luciferase reporter gene assay. Format: cell-based. The method in brief:
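NIH-3T3-EPO-Luc cells (15 × 10⁴ cells/mL, DMEM with 10% FBS, 37 °C) were preincubated with the compounds at rising concentrations, then given DFX (150 μM) for 6 h. Luciferase was measured in the cleared Tris-phosphate/Triton lysate and expressed as fold induction over basal.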

Series [8] is filed under the species Homo sapiens. The series can be described thus: Activation of NF-kappaB (unknown origin) in NIH/3T3-KBF-Luc cells at 1 to 50 uM coincubated with TNF-alpha after 6 hrs by luciferase reporter gene assay. Format: cell-based. The method in brief: as §1
For series [9], the target named is Signal transducer and activator of transcription 3 (Homo sapiens) (UniProt P40763). In words: Inhibition of IFN gamma-induced STAT3 (unknown origin) activation in HeLa-STAT3-Luc cells at 1 to 50 uM after 6 hrs by luciferase reporter gene assay. Format: cell-based. The method in brief:
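HeLa-STAT3-Luc reporter cells (15 × 10⁴ cells/mL, DMEM with 10% FBS, 37 °C, 5% CO2) were preincubated with the compounds at rising concentrations, then stimulated with IFNγ for 6 h. Lysate luciferase is expressed as percent inhibition, with IFNγ-induced activity set as 100%.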

Chain of Hypoxia-inducible factor 1-alpha (Homo sapiens) (Q16665 whole entry, looked up): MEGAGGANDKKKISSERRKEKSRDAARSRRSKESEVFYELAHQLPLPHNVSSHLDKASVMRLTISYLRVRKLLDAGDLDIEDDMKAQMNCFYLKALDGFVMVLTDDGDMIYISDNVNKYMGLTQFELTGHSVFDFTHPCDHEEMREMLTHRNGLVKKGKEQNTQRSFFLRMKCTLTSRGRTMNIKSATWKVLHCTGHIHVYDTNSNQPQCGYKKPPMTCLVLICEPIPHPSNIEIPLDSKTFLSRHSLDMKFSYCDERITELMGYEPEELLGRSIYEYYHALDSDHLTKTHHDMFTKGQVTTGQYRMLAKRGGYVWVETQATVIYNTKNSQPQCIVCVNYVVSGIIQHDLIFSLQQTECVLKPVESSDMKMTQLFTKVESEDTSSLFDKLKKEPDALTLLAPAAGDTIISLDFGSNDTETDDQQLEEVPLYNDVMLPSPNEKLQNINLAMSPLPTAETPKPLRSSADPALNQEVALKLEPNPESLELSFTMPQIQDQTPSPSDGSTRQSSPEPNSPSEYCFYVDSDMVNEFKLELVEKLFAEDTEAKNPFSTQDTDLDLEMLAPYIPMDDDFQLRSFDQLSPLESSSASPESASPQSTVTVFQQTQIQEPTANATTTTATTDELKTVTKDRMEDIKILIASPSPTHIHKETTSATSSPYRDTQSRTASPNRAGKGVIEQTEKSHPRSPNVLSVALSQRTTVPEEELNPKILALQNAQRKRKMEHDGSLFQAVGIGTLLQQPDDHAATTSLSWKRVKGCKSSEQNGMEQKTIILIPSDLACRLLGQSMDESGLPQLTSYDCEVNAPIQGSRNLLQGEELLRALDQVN
Chain of Signal transducer and activator of transcription 3 (Homo sapiens) (P40763 whole entry): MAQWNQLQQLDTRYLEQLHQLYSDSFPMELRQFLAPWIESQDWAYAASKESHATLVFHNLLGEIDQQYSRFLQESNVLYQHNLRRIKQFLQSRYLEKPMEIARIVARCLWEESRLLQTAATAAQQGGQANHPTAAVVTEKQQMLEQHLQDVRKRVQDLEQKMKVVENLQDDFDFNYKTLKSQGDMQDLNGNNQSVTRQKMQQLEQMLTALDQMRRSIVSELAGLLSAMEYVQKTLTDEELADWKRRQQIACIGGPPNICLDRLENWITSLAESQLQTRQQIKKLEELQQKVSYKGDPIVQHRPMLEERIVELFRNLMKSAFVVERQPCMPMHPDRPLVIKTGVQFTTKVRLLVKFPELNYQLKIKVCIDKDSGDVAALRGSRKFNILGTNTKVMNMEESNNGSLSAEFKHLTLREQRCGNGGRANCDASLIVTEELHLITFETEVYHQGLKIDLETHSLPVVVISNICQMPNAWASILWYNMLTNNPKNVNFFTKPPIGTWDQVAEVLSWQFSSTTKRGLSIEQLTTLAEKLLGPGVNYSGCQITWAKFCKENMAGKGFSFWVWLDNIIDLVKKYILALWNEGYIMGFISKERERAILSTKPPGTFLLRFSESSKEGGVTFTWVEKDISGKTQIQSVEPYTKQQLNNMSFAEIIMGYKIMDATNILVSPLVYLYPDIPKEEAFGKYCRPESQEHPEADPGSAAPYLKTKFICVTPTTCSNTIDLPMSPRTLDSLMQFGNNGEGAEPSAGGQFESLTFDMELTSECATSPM

Turning to `CC(C)=CC(=O)C[C@H](C)c1ccc(C)cc1`, the IC50 (usually the midpoint of a concentration-inhibition curve) in series [1] came to 22.7 µM. The inhibition result in the series filed under Homo sapiens [2] and in the series filed under Homo sapiens [3] was “Active” each time. The Activity result (in [4]; in [5]; in the series with HeLa; in the series on HaCaT) was “Non-toxic” each time. Also, the result in [6] was inactive. Besides, the inhibition entry in series [7] is “inactive”.

Regarding `C=C1C=C[C@H]([C@@H](C)CC(=O)C=C(C)C)CC1`, the outcome (in the series listed under Homo sapiens [8]; in [6]) was Active. The result in series [9] was inactive. For the same compound, the inhibition result in [7] was “inactive”.
